Measured values taken from ChEMBL document CHEMBL4689842, “EUbOPEN Chemogenomics Library wave 1” (2021).

Test system: HEK-293T
Experiment: Multiplex assay against HEK293T;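 on Population Tubulin-Different-Phenotype (%): share of the cells with healthy nuclei that show this phenotype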
Type: toxicity, cell-based
Details: human
In short: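 Phenotypes for tubulin, mitochondrial mass and membrane permeability are expressed as per cents of healthy-nucleus cells. Cells were stained live at seeding with Hoechst33342, BioTracker Green Microtubule Cytoskeleton Dye, MitoTracker Red and Annexin V Alexa Fluor 680, then imaged after compound addition on a CQ1 microscope at 37°C and 5% CO2. Machine-learning gating in CellPathfinder separated Hoechst high-intensity objects from normal cells, divided normal cells by nuclear state (healthy, pyknosed, fragmented) and divided pyknosed cells into mitotic or apoptotic.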

[1] = 12 h, 1 µM, compound concentration 1 uM, replicate 1
[2] = 12 h, 1 µM, compound concentration 1 uM, replicate 2
[3] = 12 h, 10 µM, compound concentration 10 uM, replicate 1
[4] = 12 h, 10 µM, compound concentration 10 uM, replicate 2
[5] = 24 h, 1 µM, compound concentration 1 uM, replicate 1
[6] = 24 h, 1 µM, compound concentration 1 uM, replicate 2
[7] = 24 h, 10 µM, compound concentration 10 uM, replicate 1
[8] = 24 h, 10 µM, compound concentration 10 uM, replicate 2
[9] = 48 h, 1 µM, compound concentration 1 uM, replicate 1
[10] = 48 h, 1 µM, compound concentration 1 uM, replicate 2
[11] = 48 h, 10 µM, compound concentration 10 uM, replicate 1
[12] = 48 h, 10 µM, compound concentration 10 uM, replicate 2

CCCn1c(=O)c2[nH]c(-c3cnn(Cc4cccc(C(F)(F)F)c4)c3)nc2n(CC)c1=O [GS 6201]
Population Apoptotic (%) [1]: 48% | Population Fragmented Nuclei (%) [1]: 14% | Population Healthy Nuclei (%) [1]: 15% | Population Hoechst High Intensity Objects (%) [1]: 18% | Population Membrane Permeable-Phenotype (%) [1]: 2% | Population Mitochondria Different-Phenotype (%) [1]: 83% | Population Mitotic Cells (%) [1]: 51% | Population Normal (%) [1]: 81% | Population Pyknosed Nuclei (%) [1]: 69% | Population Tubulin-Different-Phenotype (%) [1]: 67% | Total Cell Count [1]: 294 | Population Apoptotic (%) [2]: 9% | Population Fragmented Nuclei (%) [2]: 7% | Population Healthy Nuclei (%) [2]: 43% | Population Hoechst High Intensity Objects (%) [2]: 5% | Population Membrane Permeable-Phenotype (%) [2]: 10% | Population Mitochondria Different-Phenotype (%) [2]: 9% | Population Mitotic Cells (%) [2]: 90% | Population Normal (%) [2]: 94% | Population Pyknosed Nuclei (%) [2]: 49% | Population Tubulin-Different-Phenotype (%) [2]: 22% | Total Cell Count [2]: 239 | Population Apoptotic (%) [3]: 46% | Population Fragmented Nuclei (%) [3]: 28% | Population Healthy Nuclei (%) [3]: 13% | Population Hoechst High Intensity Objects (%) [3]: 25% | Population Membrane Permeable-Phenotype (%) [3]: 0% | Population Mitochondria Different-Phenotype (%) [3]: 80% | Population Mitotic Cells (%) [3]: 53% | Population Normal (%) [3]: 74% | Population Pyknosed Nuclei (%) [3]: 58% | Population Tubulin-Different-Phenotype (%) [3]: 83% | Total Cell Count [3]: 316 | Population Apoptotic (%) [4]: 8% | Population Fragmented Nuclei (%) [4]: 4% | Population Healthy Nuclei (%) [4]: 45% | Population Hoechst High Intensity Objects (%) [4]: 2% | Population Membrane Permeable-Phenotype (%) [4]: 7% | Population Mitochondria Different-Phenotype (%) [4]: 25% | Population Mitotic Cells (%) [4]: 91% | Population Normal (%) [4]: 97% | Population Pyknosed Nuclei (%) [4]: 49% | Population Tubulin-Different-Phenotype (%) [4]: 31% | Total Cell Count [4]: 325 | Population Apoptotic (%) [5]: 52% | Population Fragmented Nuclei (%) [5]: 19% | Population Healthy Nuclei (%) [5]: 10% | Population Hoechst High Intensity Objects (%) [5]: 23% | Population Membrane Permeable-Phenotype (%) [5]: 0% | Population Mitochondria Different-Phenotype (%) [5]: 75% | Population Mitotic Cells (%) [5]: 47% | Population Normal (%) [5]: 76% | Population Pyknosed Nuclei (%) [5]: 70% | Population Tubulin-Different-Phenotype (%) [5]: 66% | Total Cell Count [5]: 303 | Population Apoptotic (%) [6]: 13% | Population Fragmented Nuclei (%) [6]: 5% | Population Healthy Nuclei (%) [6]: 64% | Population Hoechst High Intensity Objects (%) [6]: 1% | Population Membrane Permeable-Phenotype (%) [6]: 11% | Population Mitochondria Different-Phenotype (%) [6]: 12% | Population Mitotic Cells (%) [6]: 86% | Population Normal (%) [6]: 98% | Population Pyknosed Nuclei (%) [6]: 29% | Population Tubulin-Different-Phenotype (%) [6]: 28% | Total Cell Count [6]: 288 | Population Apoptotic (%) [7]: 47% | Population Fragmented Nuclei (%) [7]: 35% | Population Healthy Nuclei (%) [7]: 18% | Population Hoechst High Intensity Objects (%) [7]: 24% | Population Membrane Permeable-Phenotype (%) [7]: 4% | Population Mitochondria Different-Phenotype (%) [7]: 84% | Population Mitotic Cells (%) [7]: 52% | Population Normal (%) [7]: 75% | Population Pyknosed Nuclei (%) [7]: 46% | Population Tubulin-Different-Phenotype (%) [7]: 72% | Total Cell Count [7]: 314 | Population Apoptotic (%) [8]: 17% | Population Fragmented Nuclei (%) [8]: 3% | Population Healthy Nuclei (%) [8]: 63% | Population Hoechst High Intensity Objects (%) [8]: 1% | Population Membrane Permeable-Phenotype (%) [8]: 8% | Population Mitochondria Different-Phenotype (%) [8]: 17% | Population Mitotic Cells (%) [8]: 82% | Population Normal (%) [8]: 98% | Population Pyknosed Nuclei (%) [8]: 32% | Population Tubulin-Different-Phenotype (%) [8]: 35% | Total Cell Count [8]: 424 | Population Apoptotic (%) [9]: 55% | Population Fragmented Nuclei (%) [9]: 27% | Population Healthy Nuclei (%) [9]: 6% | Population Hoechst High Intensity Objects (%) [9]: 19% | Population Membrane Permeable-Phenotype (%) [9]: 0% | Population Mitochondria Different-Phenotype (%) [9]: 29% | Population Mitotic Cells (%) [9]: 44% | Population Normal (%) [9]: 80% | Population Pyknosed Nuclei (%) [9]: 65% | Population Tubulin-Different-Phenotype (%) [9]: 47% | Total Cell Count [9]: 303 | Population Apoptotic (%) [10]: 14% | Population Fragmented Nuclei (%) [10]: 5% | Population Healthy Nuclei (%) [10]: 81% | Population Hoechst High Intensity Objects (%) [10]: 3% | Population Membrane Permeable-Phenotype (%) [10]: 7% | Population Mitochondria Different-Phenotype (%) [10]: 3% | Population Mitotic Cells (%) [10]: 85% | Population Normal (%) [10]: 96% | Population Pyknosed Nuclei (%) [10]: 13% | Population Tubulin-Different-Phenotype (%) [10]: 12% | Total Cell Count [10]: 506 | Population Apoptotic (%) [11]: 53% | Population Fragmented Nuclei (%) [11]: 44% | Population Healthy Nuclei (%) [11]: 11% | Population Hoechst High Intensity Objects (%) [11]: 24% | Population Membrane Permeable-Phenotype (%) [11]: 0% | Population Mitochondria Different-Phenotype (%) [11]: 62% | Population Mitotic Cells (%) [11]: 46% | Population Normal (%) [11]: 75% | Population Pyknosed Nuclei (%) [11]: 44% | Population Tubulin-Different-Phenotype (%) [11]: 59% | Total Cell Count [11]: 325 | Population Apoptotic (%) [12]: 18% | Population Fragmented Nuclei (%) [12]: 5% | Population Healthy Nuclei (%) [12]: 83% | Population Hoechst High Intensity Objects (%) [12]: 4% | Population Membrane Permeable-Phenotype (%) [12]: 5% | Population Mitochondria Different-Phenotype (%) [12]: 8% | Population Mitotic Cells (%) [12]: 81% | Population Normal (%) [12]: 95% | Population Pyknosed Nuclei (%) [12]: 10% | Population Tubulin-Different-Phenotype (%) [12]: 31% | Total Cell Count [12]: 739

CCn1cc(-c2ccnc3[nH]c(-c4cccc(CN(C)C)c4)cc23)c(-c2ccc(NC(=O)N(C)C)cc2)n1 [GSK-1070916]
Population Apoptotic (%) [1]: 17% | Population Fragmented Nuclei (%) [1]: 16% | Population Healthy Nuclei (%) [1]: 64% | Population Hoechst High Intensity Objects (%) [1]: 11% | Population Membrane Permeable-Phenotype (%) [1]: 16% | Population Mitochondria Different-Phenotype (%) [1]: 9% | Population Mitotic Cells (%) [1]: 82% | Population Normal (%) [1]: 88% | Population Pyknosed Nuclei (%) [1]: 18% | Population Tubulin-Different-Phenotype (%) [1]: 18% | Total Cell Count [1]: 676 | Population Apoptotic (%) [2]: 8% | Population Fragmented Nuclei (%) [2]: 6% | Population Healthy Nuclei (%) [2]: 84% | Population Hoechst High Intensity Objects (%) [2]: 2% | Population Membrane Permeable-Phenotype (%) [2]: 9% | Population Mitochondria Different-Phenotype (%) [2]: 13% | Population Mitotic Cells (%) [2]: 91% | Population Normal (%) [2]: 97% | Population Pyknosed Nuclei (%) [2]: 8% | Population Tubulin-Different-Phenotype (%) [2]: 36% | Total Cell Count [2]: 1405 | Population Apoptotic (%) [3]: 28% | Population Fragmented Nuclei (%) [3]: 14% | Population Healthy Nuclei (%) [3]: 49% | Population Hoechst High Intensity Objects (%) [3]: 24% | Population Membrane Permeable-Phenotype (%) [3]: 16% | Population Mitochondria Different-Phenotype (%) [3]: 32% | Population Mitotic Cells (%) [3]: 71% | Population Normal (%) [3]: 75% | Population Pyknosed Nuclei (%) [3]: 35% | Population Tubulin-Different-Phenotype (%) [3]: 91% | Total Cell Count [3]: 688 | Population Apoptotic (%) [4]: 8% | Population Fragmented Nuclei (%) [4]: 1% | Population Healthy Nuclei (%) [4]: 81% | Population Hoechst High Intensity Objects (%) [4]: 10% | Population Membrane Permeable-Phenotype (%) [4]: 14% | Population Mitochondria Different-Phenotype (%) [4]: 37% | Population Mitotic Cells (%) [4]: 91% | Population Normal (%) [4]: 89% | Population Pyknosed Nuclei (%) [4]: 17% | Population Tubulin-Different-Phenotype (%) [4]: 99% | Total Cell Count [4]: 1174 | Population Apoptotic (%) [5]: 15% | Population Fragmented Nuclei (%) [5]: 13% | Population Healthy Nuclei (%) [5]: 73% | Population Hoechst High Intensity Objects (%) [5]: 8% | Population Membrane Permeable-Phenotype (%) [5]: 18% | Population Mitochondria Different-Phenotype (%) [5]: 6% | Population Mitotic Cells (%) [5]: 84% | Population Normal (%) [5]: 91% | Population Pyknosed Nuclei (%) [5]: 12% | Population Tubulin-Different-Phenotype (%) [5]: 37% | Total Cell Count [5]: 672 | Population Apoptotic (%) [6]: 3% | Population Fragmented Nuclei (%) [6]: 9% | Population Healthy Nuclei (%) [6]: 85% | Population Hoechst High Intensity Objects (%) [6]: 5% | Population Membrane Permeable-Phenotype (%) [6]: 12% | Population Mitochondria Different-Phenotype (%) [6]: 3% | Population Mitotic Cells (%) [6]: 96% | Population Normal (%) [6]: 94% | Population Pyknosed Nuclei (%) [6]: 5% | Population Tubulin-Different-Phenotype (%) [6]: 43% | Total Cell Count [6]: 1602 | Population Apoptotic (%) [7]: 31% | Population Fragmented Nuclei (%) [7]: 17% | Population Healthy Nuclei (%) [7]: 57% | Population Hoechst High Intensity Objects (%) [7]: 33% | Population Membrane Permeable-Phenotype (%) [7]: 9% | Population Mitochondria Different-Phenotype (%) [7]: 42% | Population Mitotic Cells (%) [7]: 68% | Population Normal (%) [7]: 66% | Population Pyknosed Nuclei (%) [7]: 24% | Population Tubulin-Different-Phenotype (%) [7]: 89% | Total Cell Count [7]: 562 | Population Apoptotic (%) [8]: 10% | Population Fragmented Nuclei (%) [8]: 3% | Population Healthy Nuclei (%) [8]: 84% | Population Hoechst High Intensity Objects (%) [8]: 17% | Population Membrane Permeable-Phenotype (%) [8]: 18% | Population Mitochondria Different-Phenotype (%) [8]: 39% | Population Mitotic Cells (%) [8]: 89% | Population Normal (%) [8]: 82% | Population Pyknosed Nuclei (%) [8]: 11% | Population Tubulin-Different-Phenotype (%) [8]: 98% | Total Cell Count [8]: 1112
